Test results reported in ChEMBL document CHEMBL3352024, “A new series of HAPs as anti-HBV agents targeting at capsid assembly” (Bioorg Med Chem Lett, 2014).
Activity calls are given as the source filed them. No cut-off for these calls is given here.

What was measured:
Hepatitis B virus [1] = assay: Antiviral activity against hepatitis B virus infected in human HepG2.2.15 cells assessed as inhibition of viral replication; assay type: functional, organism-based; details: hepg2 2.2.15
hepatitis B virus [2] = assay: (§1) Selectivity index, ratio of TC50 for human HepG2.2.15 cells to IC50 for hepatitis B virus infected in human HepG2.2.15 cells; assay type: toxicity, cell-based; details: HepG2.2.15 cells, read-out: Selectivity Index
[3] = Cytotoxicity against human HepG2.2.15 cells after 48 hrs; assay type: cell-based; details: hepg2 2.2.15, 48 h
Summary of the method: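 HepG2.2.15 cells exposed to compounds for 48 h; cell viability then determined as the cytotoxicity read-out.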

[4] = as §1; assay type: toxicity, cell-based
[5] = biological target: Core antigen (Hepatitis B virus) (UniProt Q03732); assay: Inhibition of hepatitis B virus capsid assembly after 24 hrs by HPLC analysis
Summary of the method: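 Cp149 capsid protein is mixed with compound in 2× assembly buffer and incubated 24 h. Reactions are analysed by size-exclusion chromatography on an HPLC with autoinjection, on a column equilibrated in 100 mM HEPES pH 7.5, 300 mM NaCl at 0.6 ml/min. Recovered protein is assigned to void (8.5 min), capsid (9.5 min) and dimer (12.5 min) peaks.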

Hepatitis B virus [6] = assay: Inhibition of hepatitis B virus capsid cp149 assembly assessed as reduction in dimer formation at capsid-compound ratio of 1:2 to 1:4 after 24 hrs by HPLC analysis

Sequence of Core antigen (Hepatitis B virus) (Q03732 as listed by the source): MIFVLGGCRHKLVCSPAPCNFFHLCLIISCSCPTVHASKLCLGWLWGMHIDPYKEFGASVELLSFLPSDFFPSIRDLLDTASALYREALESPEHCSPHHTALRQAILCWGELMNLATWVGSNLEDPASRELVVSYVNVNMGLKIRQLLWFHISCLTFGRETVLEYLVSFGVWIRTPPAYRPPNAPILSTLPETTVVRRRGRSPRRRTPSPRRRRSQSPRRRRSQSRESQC

What does the source list for `CCOC(=O)C1=C(CN2CCOCC2)NC(c2c(F)cc(F)cc2N2CCOCC2)=NC1c1ccc(F)cc1Cl` (stereo not drawn)?
IC50 (Hepatitis B virus [1]): 4.35 µmol; selectivity ratio (hepatitis B virus [2]): 12.7; TC0 [3]: 12.81 µmol; TC50 [3]: 55.25 µmol

With `CCOC(=O)C1=C(CN2CCN(CC)CC2)NC(c2c(F)cc(F)cc2F)=NC1c1ccc(F)cc1Cl` (stereo not drawn) as the compound, how does the IC50 (Hepatitis B virus [1]) read?
The IC50 was 6.71 µmol.

And the selectivity ratio (hepatitis B virus [2])?
The selectivity ratio was 6.16.

And the TC0 [3]?
Its TC0 is 13.78 µmol.

And the TC50 [3]?
Its TC50 is 41.3 µmol.

For `CCOC(=O)C1=C(CN(CCO)CCO)NC(c2c(F)cc(F)cc2F)=NC1c1ccc(F)cc1Cl` (stereo not drawn), which IC50 (Hepatitis B virus [1]) is on record?
Its IC50 is 6.66 µmol.

And the selectivity ratio (hepatitis B virus [2])?
The selectivity ratio was 8.11.

What about the TC0 [3] of the same compound?
The TC0 was 13.98 µmol.

And the TC50 [3]?
Its TC50 is 54.02 µmol.

Which IC50 (Hepatitis B virus [1]) does the source give for `CCOC(=O)C1=C(CN2CCOCC2)NC(c2c(F)cc(F)cc2F)=NC1c1ccc(F)cc1Cl` (stereo not drawn) [listing 1 of 2 here] here?
Its IC50 is 10.57 µmol.

And the “Selectivity Index” value [4]?
The value was 3.19.

What about the TC0 [3] of the same compound?
Its TC0 is 4.83 µmol.

And the TC50 [3]?
The TC50 was 33.75 µmol.

Which IC50 (Hepatitis B virus [1]) does the source give for `CCOC(=O)C1=C(CN2CCOCC2)NC(c2c(F)cc(F)cc2F)=NC1c1ccc(F)cc1Cl.Cl` (stereo not drawn) here?
The IC50 was 2.35 µmol.

And the “Selectivity Index” value [4]?
Its value is 13.37.

And the TC0 [3]?
The TC0 was 4.51 µmol.

What about the TC50 [3] of the same compound?
Its TC50 is 31.48 µmol.

For `Nc1ccn([C@@H]2CS[C@H](CO)O2)c(=O)n1` [LAMIVUDINE], which IC50 (Hepatitis B virus [1]) is on record?
Its IC50 is 14.17 µmol.

And the TC0 [3]?
Its TC0 is 0.82 µmol.

And the TC50 [3]?
The TC50 was 5.75 µmol.

For `CCOC(=O)C1=C(CN2CCN(C(=O)OCC)CC2)NC(c2c(F)cc(F)cc2F)=NC1c1ccc(F)cc1Cl` (stereo not drawn), which TC0 [3] is on record?
Its TC0 is 4.22 µmol.

And the TC50 [3]?
Its TC50 is 29.6 µmol.

What does the source list for `CCOC(=O)C1=C(CN2CCNC(=O)C2)NC(c2c(F)cc(F)cc2F)=NC1c1ccc(F)cc1Cl` (stereo not drawn)?
IC50 (Hepatitis B virus [1]): 5.74 µmol; selectivity ratio (hepatitis B virus [2]): 5.72; TC0 [3]: 4.7 µmol; TC50 [3]: 32.85 µmol

Which TC0 [3] does the source give for `CCCN1CCN(CC2=C(C(=O)OCC)C(c3ccc(F)cc3Cl)N=C(c3c(F)cc(F)cc3F)N2)CC1` (stereo not drawn) here?
Its TC0 is 4.45 µmol.

What about the TC50 [3] of the same compound?
The TC50 was 31.25 µmol.

Which TC0 [3] does the source give for `CCOC(=O)C1=C(CN2CCSCC2)NC(c2c(F)cc(F)cc2F)=NC1c1ccc(F)cc1Cl` (stereo not drawn) here?
The TC0 was 4.68 µmol.

And the TC50 [3]?
The TC50 was 32.73 µmol.

What does the source list for `CCOC(=O)C1=C(CN2CCOCC2)NC(c2c(F)cc(F)cc2F)=NC1c1ccc(F)cc1Cl` (stereo not drawn) [listing 2 of 2 here]?
inhibition [5]: Active; inhibition (Hepatitis B virus [6]): Active

What does the source list for `CCOC(=O)C1=C(CN2CCC(C)CC2)NC(c2c(F)cc(F)cc2F)=NC1c1ccc(F)cc1Cl` (stereo not drawn)?
IC50 (Hepatitis B virus [1]): 9.56 µmol; TC0 [3]: 4.65 µmol; TC50 [3]: 32.98 µmol

Which IC50 (Hepatitis B virus [1]) does the source give for `CCOC(=O)C1=C(CN2CCCCC2)NC(c2c(F)cc(F)cc2F)=NC1c1ccc(F)cc1Cl` (stereo not drawn) here?
The IC50 was 10.24 µmol.

And the selectivity ratio (hepatitis B virus [2])?
The selectivity ratio was 2.46.

What about the TC0 [3] of the same compound?
Its TC0 is 14.56 µmol.

And the TC50 [3]?
The TC50 was 25.21 µmol.

With `CCOC(=O)C1=C(CN2CCN(C)CC2)NC(c2c(F)cc(F)cc2F)=NC1c1ccc(F)cc1Cl` (stereo not drawn) as the compound, how does the IC50 (Hepatitis B virus [1]) read?
Its IC50 is 7.55 µmol.

What about the selectivity ratio (hepatitis B virus [2]) of the same compound?
Its selectivity ratio is 13.1.

What about the TC0 [3] of the same compound?
The TC0 was 14.1 µmol.

What about the TC50 [3] of the same compound?
Its TC50 is 98.74 µmol.

Which results are given for `CCOC(=O)C1=C(CN2CCCC2)NC(c2c(F)cc(F)cc2F)=NC1c1ccc(F)cc1Cl` (stereo not drawn)?
TC0 [3]: 14.96 µmol; TC50 [3]: 77.29 µmol
